Consider twelve compounds from ChEMBL document CHEMBL4043171, “Chemoselective fluorination and chemoinformatic analysis of griseofulvin: Natural vs fluorinated fungal metabolites” (Bioorg Med Chem, 2017).

The source made the active and inactive calls. No cut-off for these calls is given here.

For assay [1], the system named is MDA-MB-435. The experiment in a line: Cytotoxicity against human MDA-MB-435 cells assessed as reduction in cell viability at 50 uM by cell titer 96 aqueous one solution cell proliferation assay. The class given is functional, cell-based.
The test system of assay [2] is MDA-MB-231. The assay can be described thus: Cytotoxicity against human MDA-MB-231 cells assessed as reduction in cell viability at 50 uM by cell titer 96 aqueous one solution cell proliferation assay. The class given is functional, cell-based.
Assay [3] concerns OVCAR-3. The experiment in a line: Cytotoxicity against human OVCAR3 cells assessed as reduction in cell viability at 50 uM by cell titer 96 aqueous one solution cell proliferation assay. The class given is functional, cell-based.
For assay [4], the system named is Nannizzia gypsea. The assay can be described thus: Antifungal activity against Microsporum gypseum at 25 ug/disc incubated for 5 days by agar disk diffusion method. The conditions noted are these: 120 h, read-out: DIZ. The class given is functional. The method, boiled down: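 Conidia of M. gypseum, kept on Sabouraud dextrose agar, were harvested in sterile water and adjusted to 0.5–1.0 OD at 600 nm (~10^5 cells/mL). The suspension was seeded onto Mueller-Hinton agar with 2% glucose and 0.5 µg/ml methylene blue. Compounds in DMSO were loaded at 25 µg per 6 mm paper disk. Inhibition-zone diameters (mm) were read after 5 d, as mean ± SD of four replicates.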
Background: A growth-free zone around the sample is the usual read-out of agar diffusion tests.

The subject of assay [5] is MDA-MB-435. The assay can be described thus: Cytotoxicity against human MDA-MB-435 cells assessed as reduction in cell viability by cell titer 96 aqueous one solution cell proliferation assay. The class given is functional, cell-based. The method, boiled down:
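Cells were grown in RPMI 1640 with 10% FBS and penicillin/streptomycin at 37°C under 5% CO2. Log-phase cells were trypsinized, washed twice, seeded at 5,000 per well and incubated overnight. Compounds were added at final 20, 4, 0.8, 0.16 and 0.032 µM in 0.5% DMSO and incubated for 72 h at 37 °C. Viability was read by MTS-type absorbance assay as % survival versus DMSO control. Vinblastine served as positive control.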

Assay [6] concerns OVCAR-3. The assay can be described thus: Cytotoxicity against human OVCAR3 cells assessed as reduction in cell viability by cell titer 96 aqueous one solution cell proliferation assay. The class given is functional, cell-based.
Assay [7] has as its system Huh7.5.1. The assay can be described thus: Cytotoxicity against human Huh7.5.1 cells assessed as reduction in cell viability by ATPlite assay. Particulars: Huh-7.5.1. For orientation: In ATP-based viability assays light output follows the ATP content of the culture.

`COC1=CC(=O)C[C@@H](C)[C@]12Oc1cc(O)cc(OC)c1C2=O`: the outcome in assay [1], in assay [2] and in assay [3] was inactive. In addition, in assay [4], the zone of inhibition at 25 µg/disc was 0 mm.
Take `COC1=CC(=O)C2=C(O[C@]3(C2=O)C(OC)=CC(=O)C[C@H]3C)C1(F)Cl` (mixture of isomers): the result in assay [1], in assay [2] and in assay [3] was inactive. The zone of inhibition at 25 µg/disc in assay [4] is 0 mm.
As for `COC1=CC(=O)[C@H](O)[C@@H](C)[C@]12Oc1c(F)c(OC)cc(OC)c1C2=O`, the result in assay [1], in assay [2] and in assay [3] was inactive. The zone of inhibition at 25 µg/disc in assay [4] was 0 mm.
Consider `COC1=CC(=O)[C@H](O)[C@@H](C)[C@]12Oc1cc(OC)cc(OC)c1C2=O`, for which the result in assay [1], in assay [2] and in assay [3] was inactive. Further, the zone of inhibition at 25 µg/disc in assay [4] turned out to be 0 mm.
Turning to `COC1=CC(=O)[C@H](O)[C@@H](C)[C@]12Oc1c(Cl)c(OC)cc(OC)c1C2=O`, the result in assay [1], in assay [2] and in assay [3] was inactive. The zone of inhibition at 25 µg/disc in assay [4] worked out at 0 mm.
The IC50 is the concentration that gives 50% inhibition. On to `COC1=CC(=O)C[C@@H](C)[C@]12Oc1c(Cl)c(OC)cc(OC)c1C2=O` [GRISEOFULVIN], for which the 50% inhibitory concentration (IC50) in assay [5] was 6.4 µM; in assay [6], 48.5 µM; in assay [7], 10 to 25 µM. The outcome in assay [2] was inactive. Moreover, the zone of inhibition at 25 µg/disc in assay [4] was 35 mm.
Take `COC1=CC(=O)[C@H](O)[C@@H](C)[C@]12Oc1cc(OC)c(F)c(OC)c1C2=O`: the outcome in assay [1], in assay [2] and in assay [3] was inactive. In addition, in assay [4], the zone of inhibition at 25 µg/disc worked out at 0 mm.
Consider `COC1=CC(=O)C[C@@H](C)[C@]12Oc1c(F)c(OC)cc(OC)c1C2=O`, for which the IC50 in assay [5] was 22 µM; in assay [7], 10 to 25 µM. The result in assay [2] and in assay [3] was inactive. Also, the zone of inhibition at 25 µg/disc in assay [4] was determined as 34 mm.
Take `COC1=CC(=O)C[C@@H](C)[C@]12Oc1cc(OC)cc(OC)c1C2=O`: the result in assay [1], in assay [2] and in assay [3] was inactive. Besides, the zone of inhibition at 25 µg/disc in assay [4] is 0 mm.
For the compound `COC1=CC(=O)C[C@@H](C)[C@]12Oc1c(Cl)c(O)cc(OC)c1C2=O`, the outcome in assay [1], in assay [2] and in assay [3] was inactive. The zone of inhibition at 25 µg/disc in assay [4] came to 0 mm.
`COC1=CC(=O)C[C@@H](C)[C@]12Oc1c(Cl)c(OC)c(F)c(OC)c1C2=O`: the result in assay [1], in assay [2] and in assay [3] was inactive. In assay [4], the zone of inhibition at 25 µg/disc was 23 mm.
With `COC1=CC(=O)C[C@@H](C)[C@]12Oc1cc(OC)c(F)c(OC)c1C2=O`, the outcome in assay [1], in assay [2] and in assay [3] was inactive. Besides, the zone of inhibition at 25 µg/disc in assay [4] amounted to 0 mm.
